Test results reported in ChEMBL document CHEMBL3745658, “An Orally Bioavailable, Indole-3-glyoxylamide Based Series of Tubulin Polymerization Inhibitors Showing Tumor Growth Inhibition in a Mouse Xenograft Model of Head and Neck Cancer” (J Med Chem, 2015).
In brackets after ≈: the same amount, converted by molar mass. Activity calls are given as the source filed them. The calls are words filed in the database; no cut-off is given here.

How the values were obtained:
[1] = tested on: FaDu; experiment: Cytotoxicity against human FADU cells assessed as reduction in cell viability after 72 hrs by MTT assay; type: functional; details: read-out: LC50 (the source's name)
[2] = target: T1, Tubulin (Sus scrofa, UniProt P02554+P02550); experiment: Displacement of [3H]-colchicine from biotinylated porcine tubulin after 2 hrs by competitive binding assay; type: protein assay
How it was run: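 Biotinylated porcine tubulin (750 ng/well) with 0.1 μM [3H]-colchicine and test compound in G-PEM with 1 mM GTP, 3% DMSO, duplicate wells, 2 h at 37 °C. Streptavidin SPA beads then added for 45 min at 37 °C. Nonspecific binding taken with 1000-fold unlabeled excess. IC50 from seven-point semilog curves, four-parameter fit.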

[3] = target: T1, Tubulin; experiment: Inhibition of porcine brain tubulin polymerization assessed as reduction in GTP-induced microtubule assembly after 60 mins by OD340 method
[4] = Solubility in 2% DMSO containing 50 mM potassium phosphate buffer solution at pH 7.4 by dynamic light scattering method; details: 50 mM potassium phosphate buffer with 2% DMSO
[5] = target: T2, Tubulin (Sus scrofa) (UniProt P02554+P02550); experiment: Displacement of [3H]-paclitaxel from biotinylated porcine tubulin after 25 mins by competitive binding assay; type: protein assay
How it was run: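 Biotinylated porcine tubulin precoupled to SPA beads for 30 min at 4 °C, then 0.05 μM [3H]-paclitaxel and test compound added in G-PEM with 1 mM GTP, 3% DMSO, duplicate wells, 25 min at rt. Nonspecific binding taken with 1000-fold unlabeled excess. IC50 from seven-point semilog curves, four-parameter fit.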

[6] = target: T2, Tubulin (Sus scrofa); experiment: Displacement of [3H]-vinblastine from biotinylated porcine tubulin after 15 mins by competitive binding assay; type: protein assay
How it was run: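 Biotinylated porcine tubulin, 0.2 μM [3H]-vinblastine, SPA beads and test compound combined together in G-PEM with 1 mM GTP, 3% DMSO, duplicate wells, 15 min at rt before counting. Nonspecific binding taken with 1000-fold unlabeled excess. IC50 from seven-point semilog curves, four-parameter fit.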

[7] = Solubility in 2% DMSO containing 50 mM potassium phosphate buffer solution pH 7.4 at 10 uM by dynamic light scattering method; details: pH 7.4, 10 µM
[8] = Metabolic stability in CD-1 mouse liver microsomes assessed as half life at 1 uM preincubated for 5 mins before addition of NADPH by LC-MS/MS method; type: ADME
[9] = tested on: MES-SA/Dx5; experiment: Cytotoxicity against multidrug resistant human MES-SA/Dx5 cells assessed as reduction in cell viability after 72 hrs by MTT assay; type: functional, cell-based
How it was run: (§1)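 Cells plated at an appropriate density and left 24 h to attach, then dosed in triplicate with compound diluted from 10 mM DMSO stocks into full growth medium (added at 2× final concentration). After 72 h, cells PBS-washed and given MTT (0.5 mg/mL in PBS) for 45−60 min. Formazan dissolved in 0.1 M HCl/2-propanol, A570 read (650 nm reference). Viability normalised to DMSO control; LC50 by nonlinear regression.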

[10] = tested on: SCC-4; experiment: Cytotoxicity against human SCC4 cells assessed as reduction in cell viability after 72 hrs by MTT assay; type: functional, cell-based; how it was run: as §1
[11] = tested on: SK-MEL-28; experiment: Cytotoxicity against human SK-MEL-28 cells assessed as reduction in cell viability after 72 hrs by MTT assay; type: functional, cell-based; how it was run: as §1
[12] = tested on: SH-SY5Y; experiment: Cytotoxicity against human SH-SY5Y cells assessed as reduction in cell viability after 72 hrs by MTT assay; type: functional, cell-based; how it was run: as §1
[13] = tested on: MES-SA; experiment: Cytotoxicity against human MES-SA cells assessed as reduction in cell viability after 72 hrs by MTT assay; type: functional, cell-based; how it was run: as §1

Structure (SMILES)	CC50 [1] [nM]	also measured
COCCn1cc(C(=O)C(=O)Nc2ccc(OC)cc2)c2ccccc21	59	–
COCCn1cc(C(=O)C(=O)Nc2ccc(C(F)(F)F)nc2)c2ccccc21	> 10000	–
CC(C)n1cc(C(=O)C(=O)Nc2cccnc2)c2ccccc21	> 10000	–
COc1ccc2c(c1)c(C(=O)C(=O)Nc1ccc(OC)nc1)cn2C(C)C	> 10000	–
COCCn1cc(C(=O)C(=O)Nc2ccc(OC)nc2)c2cc(Cl)ccc21	> 10000	–
CCn1cc(C(=O)C(=O)Nc2ccncc2)c2ccccc21	> 10000	–
COc1nc(NC(=O)C(=O)c2cn(C(C)C)c3ccccc23)ns1	> 10000	–
COc1ccc(NC(=O)C(=O)c2cn(C3CCCC3)c3ccccc23)cn1	370	–
COCC(C)(C)n1cc(C(=O)C(=O)Nc2ccc(OC)nc2)c2ccccc21	137	IC50 [2]: 2500 nM; IC50 [3]: 7800 nM; solubility kinetic [4]: 10 µM (≈ 3.81 µg/mL); Activity [5]: inactive; Activity [6]: Active; solubility [7]: soluble; half-life at 1 µM [8]: 16 min; Activity [9]: Active; Activity [10]: Active; Activity [11]: Active; Activity [12]: Active; Activity [13]: Active
COc1ccc(NC(=O)C(=O)c2cn(C(C)C)c3c(Cl)cccc23)cn1	10200	–
COc1ccc(NC(=O)C(=O)c2cn(CCC(=O)O)c3ccccc23)cn1	> 10000	solubility kinetic [4]: > 200 µM
COCCc1cc(C(=O)C(=O)Nc2ccc(OC(F)(F)F)cc2)c2ccccn12	758	–
COc1ccc(NC(=O)C(=O)c2cn(C(C)C)c3cccc(OC)c23)cn1	7780	–
COc1ccc(NC(=O)C(=O)c2cn(CC(C)(C)OC)c3ccccc23)cn1	> 10000	–
COc1ccc(NC(=O)C(=O)c2cn(C(C)C)c3ccccc23)cc1	181	–
COc1ccc(NC(=O)C(=O)c2cn(C(C)C)c3ncccc23)cn1	126	Activity [5]: inactive; Activity [6]: inactive
COCCn1cc(C(=O)C(=O)Nc2cnc(OC)nc2)c2ccccc21	55	–
CCc1cc(C(=O)C(=O)Nc2ccc(OC)nc2)c2ccccn12	110	–
COCCn1cc(C(=O)C(=O)Nc2ccc(OC)nc2)c2ccccc21	17	half-life at 1 µM [8]: 11 min; Activity [9]: Active; Activity [10]: Active; Activity [11]: Active; Activity [12]: Active; Activity [13]: Active
CC(C)n1cc(C(=O)C(=O)Nc2ccncc2)c2ccccc21	> 10000	–

Structure (SMILES)	CC50 [1] [nM]	also measured
COCCc1cc(C(=O)C(=O)Nc2ccc(OC)nc2)c2ccccn12	36	half-life at 1 µM [8]: 6 min
COc1ccc(NC(=O)C(=O)c2cn(C(C)C)c3ccccc23)cc1OC	> 10000	–
COc1ccc(NC(=O)C(=O)c2cn(C(C)C)c3ccc(Cl)cc23)cc1	> 10000	–
COc1ccc(NC(=O)C(=O)c2cn(C(C)C)c3cc(Cl)ccc23)cn1	1770	–
COc1ccc(NC(=O)C(=O)c2cn(C(C)C)c3ccc(Cl)cc23)cn1	> 10000	–
COCCn1cc(C(=O)C(=O)Nc2ccc(OC(F)(F)F)cc2)c2ccccc21	487	Activity [5]: inactive; Activity [6]: Active
CCn1cc(C(=O)C(=O)Nc2ccc(OC)nc2)c2ccccc21	219	solubility kinetic [4]: 10 µM (≈ 3.23 µg/mL); Activity [5]: inactive; Activity [6]: Active; solubility [7]: soluble
CCC(C)n1cc(C(=O)C(=O)Nc2ccc(OC)nc2)c2ccccc21 (stereo not given)	68	–
CC(C)Oc1ccc(NC(=O)C(=O)c2cn(C(C)C)c3ccccc23)cn1	408	half-life at 1 µM [8]: 66 min
COC(=O)CCn1cc(C(=O)C(=O)Nc2ccc(OC)nc2)c2ccccc21	168	–
COc1ccc(NC(=O)C(=O)c2cn(CC3CCO3)c3ccccc23)cn1 (stereo not given)	686	–
COc1ccc(NC(=O)C(=O)c2cn(C(C)C)c3ccccc23)nn1	2270	–
COc1ccc(NC(=O)C(=O)c2cc(C(C)C)n3ccccc23)cn1	160	solubility kinetic [4]: 10 µM (≈ 3.37 µg/mL); Activity [5]: inactive; Activity [6]: inactive; solubility [7]: soluble; half-life at 1 µM [8]: < 5 min
COc1ccc(NC(=O)C(=O)c2cn(C(C)C)c3c(OC)cccc23)cn1	> 10000	–
CC(C)n1cc(C(=O)C(=O)Nc2ccc(C(F)(F)F)nc2)c2ccccc21	> 10000	–
COc1ccc2c(C(=O)C(=O)Nc3ccc(OC)nc3)cn(C(C)C)c2c1	> 10000	–
CCCCn1cc(C(=O)C(=O)Nc2ccc(OC)nc2)c2ccccc21	18	–
COCCn1cc(C(=O)C(=O)Nc2ccc(OC)nc2)c2cccnc21	27	IC50 [2]: 940 nM; IC50 [3]: 2600 nM; Activity [5]: inactive; Activity [6]: inactive; Activity [9]: Active; Activity [10]: Active; Activity [11]: Active; Activity [12]: Active; Activity [13]: Active
COCCn1cc(C(=O)C(=O)Nc2ccc(OC(C)(C)C)nc2)c2ccccc21	858	–
COc1ccc(NC(=O)C(=O)c2cn(C(C)C)c3ccncc23)cn1	> 10000	–

Structure (SMILES)	CC50 [1] [nM]	also measured
COc1nsc(NC(=O)C(=O)c2cn(C(C)C)c3ccccc23)n1	10400	–
COCCn1cc(C(=O)C(=O)Nc2ccc(OCC(=O)O)nc2)c2ccccc21	> 10000	solubility kinetic [4]: > 200 µM
COc1ccc(NC(=O)C(=O)c2cn(CC(C)C)c3ccccc23)cn1	317	–
COCCn1cc(C(=O)C(=O)Nc2ccncc2)c2ccccc21	> 10000	–
COc1ccc(NC(=O)C(=O)c2cn(C(C)C)c3cccc(Cl)c23)cn1	2130	–
COc1cc2c(c(OC)c1OC)-c1ccc(OC)c(=O)cc1[C@@H](NC(C)=O)CC2	–	Activity [9]: inactive
CC[C@]1(O)C[C@@H]2CN(CCc3c([nH]c4ccccc34)[C@@](C(=O)OC)(c3cc4c(cc3OC)N(C)[C@H]3[C@@](O)(C(=O)OC)[C@H](OC(C)=O)[C@]5(CC)C=CCN6CC[C@]43[C@@H]65)C2)C1	–	Activity [9]: inactive
COc1ccc(NC(=O)C(=O)c2cn(C(C)C)c3cnccc23)cn1	> 10000	–
CCOc1ccc(NC(=O)C(=O)c2cn(C(C)C)c3ccccc23)cn1	175	–
COc1ccc(NC(=O)C(=O)c2cn(C(C)C)c3cccnc23)cn1	> 10000	–
CC(=O)O[C@H]1C(=O)[C@@]2(C)[C@H]([C@H](OC(=O)c3ccccc3)[C@]3(O)C[C@H](OC(=O)[C@H](O)[C@@H](NC(=O)c4ccccc4)c4ccccc4)C(C)=C1C3(C)C)[C@]1(OC(C)=O)CO[C@@H]1C[C@@H]2O	–	Activity [9]: inactive
COc1ccc(NC(=O)C(=O)c2cn(C(C)(C)COCC(=O)O)c3ccccc23)cn1	> 10000	solubility kinetic [4]: > 200 µM
COc1cc(NC(=O)C(=O)c2cn(C(C)C)c3ccccc23)ccn1	1750	–
CC(C)n1cc(C(=O)C(=O)Nc2ccc(OC(F)(F)F)cc2)c2ccccc21	8930	–
CCn1cc(C(=O)C(=O)Nc2ccnc(OC)c2)c2ccccc21	4180	–
CCOC(=O)COc1ccc(NC(=O)C(=O)c2cn(CCOC)c3ccccc23)cn1	> 10000	–
COc1ccc(NC(=O)C(=O)c2cn(CCOC(C)C)c3ccccc23)cn1	211	half-life at 1 µM [8]: 23 min
COCCn1cc(C(=O)C(=O)Nc2ccnc(OC)c2)c2ccccc21	235	–
COCCn1cc(C(=O)C(=O)Nc2ccc(OC)nc2)c2cc(OC)ccc21	> 10000	–
